ChEMBL document CHEMBL1667761, “3-benzylamino-β-carboline derivatives induce apoptosis through G2/M arrest in human carcinoma cells HeLa S-3” (Eur J Med Chem, 2011)
Calls of active or inactive are those of the source. The rule behind the calls is not given here.

Columns and labels:
[1] = Cell cycle arrest in human HeLaS3 cells assessed as accumulation at sub-G1 phase at 5 uM after 24 hrs by flow cytometry; type: functional, cell-based; settings: HeLa S3
Method in brief: (§1)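 HeLa S-3 cells exposed for 6, 12 or 24 h. Cells washed twice in ice-cold PBS, fixed in ice-cold 70% ethanol, and resuspended with 0.1 mg/ml RNase. Stained with […] PI and analysed by flow cytometry. Phase distribution (sub-G1, G1, S, G2/M) is reported as percentage of cells. Controls were untreated.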

[2] = Cell cycle arrest in human HeLaS3 cells assessed as accumulation at G1 phase at 5 uM after 24 hrs by flow cytometry; type: functional, cell-based; settings: HeLa S3; method in brief: as §1
[3] = Cell cycle arrest in human HeLaS3 cells assessed as accumulation at sub-G1 phase at 1 uM after 24 hrs by flow cytometry; type: functional, cell-based; settings: HeLa S3; method in brief: as §1
[4] = Cell cycle arrest in human HeLaS3 cells assessed as accumulation at G1 phase at 1 uM after 12 hrs by flow cytometry; type: functional, cell-based; settings: HeLa S3; method in brief: as §1
[5] = Cell cycle arrest in human HeLaS3 cells assessed as accumulation at G1 phase at 1 uM after 24 hrs by flow cytometry; type: functional, cell-based; settings: HeLa S3; method in brief: as §1
[6] = Cell cycle arrest in human HeLaS3 cells assessed as accumulation at G2/M phase at 1 uM after 12 hrs by flow cytometry; type: functional, cell-based; settings: HeLa S3; method in brief: as §1
[7] = Cell cycle arrest in human HeLaS3 cells assessed as accumulation at sub-G1 phase at 5 uM after 6 hrs by flow cytometry; type: functional, cell-based; settings: HeLa S3; method in brief: as §1
HeLa S3 [8] = experiment: Induction of apoptosis in human HeLaS3 cells assessed as appearance of fragmented nuclei at 10 times IC50 after 48 hrs by Hoechst staining; type: functional, cell-based
Method in brief: (§2)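 Stained with Hoechst 33342 (1 µg/ml) for 40 min at 37 °C. Nuclei were examined by confocal laser microscopy, and apoptosis was scored from chromatin condensation and fragmented nuclei.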

[9] = Cell cycle arrest in human HeLaS3 cells assessed as accumulation at G1 phase at 5 uM after 6 hrs by flow cytometry; type: functional, cell-based; settings: HeLa S3; method in brief: as §1
[10] = Cell cycle arrest in human HeLaS3 cells assessed as accumulation at G1 phase at 1 uM after 6 hrs by flow cytometry; type: functional, cell-based; settings: HeLa S3; method in brief: as §1
[11] = Cell cycle arrest in human HeLaS3 cells assessed as accumulation at S phase at 1 uM after 12 hrs by flow cytometry; type: functional, cell-based; settings: HeLa S3; method in brief: as §1
[12] = Cell cycle arrest in human HeLaS3 cells assessed as accumulation at G2/M phase at 5 uM after 12 hrs by flow cytometry; type: functional, cell-based; settings: HeLa S3; method in brief: as §1
[13] = Antitumor activity against human HeLaS3 cells after 24 to 72 hrs by MTT assay; type: functional, cell-based, HeLa S3; settings: Homo sapiens, HeLa S3
Method in brief: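 HeLa S-3 cells (MEM, 10% FBS, HEPES, NEAA, 2 mM L-glutamine, 5% CO2, 37 °C) seeded at 2 × 10⁴ cells/ml and cultured 3 h before exposure for 24–72 h at 37 °C. MTT (2 mg/ml) added for 4 h at 37 °C, formazan dissolved in DMSO, A540 read. Viability is expressed as % of control. IC50 is the concentration giving 50% growth inhibition, mean ± S.D. of four independent experiments run in triplicate.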

[14] = Cell cycle arrest in human HeLaS3 cells assessed as accumulation at sub-G1 phase at 1 uM after 12 hrs by flow cytometry; type: functional, cell-based; settings: HeLa S3; method in brief: as §1
[15] = Cell cycle arrest in human HeLaS3 cells assessed as accumulation at G2/M phase at 5 uM after 6 hrs by flow cytometry; type: functional, cell-based; settings: HeLa S3; method in brief: as §1
[16] = Cell cycle arrest in human HeLaS3 cells assessed as accumulation at sub-G1 phase at 1 uM after 6 hrs by flow cytometry; type: functional, cell-based; settings: HeLa S3; method in brief: as §1
[17] = Cell cycle arrest in human HeLaS3 cells assessed as accumulation at G2/M phase at 1 uM after 6 hrs by flow cytometry; type: functional, cell-based; settings: HeLa S3; method in brief: as §1
[18] = Cell cycle arrest in human HeLaS3 cells assessed as accumulation at S phase at 1 uM after 24 hrs by flow cytometry; type: functional, cell-based; settings: HeLa S3; method in brief: as §1
[19] = Cell cycle arrest in human HeLaS3 cells assessed as accumulation at G2/M phase at 1 uM after 24 hrs by flow cytometry; type: functional, cell-based; settings: HeLa S3; method in brief: as §1
[20] = Cell cycle arrest in human HeLaS3 cells assessed as accumulation at S phase at 5 uM after 6 hrs by flow cytometry; type: functional, cell-based; settings: HeLa S3; method in brief: as §1
[21] = Cell cycle arrest in human HeLaS3 cells assessed as accumulation at G2/M phase at 5 uM after 24 hrs by flow cytometry; type: functional, cell-based; settings: HeLa S3; method in brief: as §1
[22] = Cell cycle arrest in human HeLaS3 cells assessed as accumulation at S phase at 1 uM after 6 hrs by flow cytometry; type: functional, cell-based; settings: HeLa S3; method in brief: as §1
HeLa S3 [23] = experiment: Induction of apoptosis in human HeLaS3 cells assessed as appearance of fragmented nuclei at 5 times IC50 after 48 hrs by Hoechst staining; type: functional, cell-based; method in brief: as §2
[24] = Cell cycle arrest in human HeLaS3 cells assessed as accumulation at S phase at 5 uM after 24 hrs by flow cytometry; type: functional, cell-based; settings: HeLa S3; method in brief: as §1
[25] = Cell cycle arrest in human HeLaS3 cells assessed as accumulation at S phase at 5 uM after 12 hrs by flow cytometry; type: functional, cell-based; settings: HeLa S3; method in brief: as §1
[26] = Cell cycle arrest in human HeLaS3 cells assessed as accumulation at G1 phase at 5 uM after 12 hrs by flow cytometry; type: functional, cell-based; settings: HeLa S3; method in brief: as §1
[27] = Cell cycle arrest in human HeLaS3 cells assessed as accumulation at sub-G1 phase at 5 uM after 12 hrs by flow cytometry; type: functional, cell-based; settings: HeLa S3; method in brief: as §1
HeLa S3 [28] = experiment: Induction of apoptosis in human HeLaS3 cells assessed as DNA fragmentation upto 48 hrs by agarose gel electrophoresis; type: functional, cell-based
Method in brief: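 HeLa S-3 cells exposed for 12–48 h, then pellets lysed in 0.6% sarcosine, 20 mM Tris-HCl pH 7.4, 20 mM EDTA. Lysate treated with RNase A for 2 h at 50 °C, then proteinase K overnight at 50 °C. DNA extracted with phenol/chloroform, run on 2% agarose in TAE at 50 V, stained with ethidium bromide, and visualised under UV.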

HeLa S3 [29] = experiment: Induction of apoptosis in human HeLaS3 cells assessed as cleaved caspase-3 at 5 times IC50 by Western blot method; type: functional, cell-based
Method in brief: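 HeLa S-3 cells treated for 24 h at 5-fold the IC50, alongside non-treated controls. Cells lysed in RIPA buffer (pH 8.0) with protease inhibitors and the whole-cell extract separated by SDS-PAGE, then transferred to PVDF. Blots blocked in 5% skim milk/TTBS and probed with anti-cdc2, cdk2 or cleaved caspase-3 antibodies (1:1000). β-actin (1:5000) served as loading control. Detection by HRP secondary antibody and ECL.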

**Q.** For c1ccc2c(c1)[nH]c1cnc(NCC3CCCCC3)cc12, which Activity [1] is on record?
**A.** The Activity was 2.8%.

**Q.** What about the Activity [2] of the same molecule?
**A.** The Activity was 29.7%.

**Q.** What about the Activity [3] of the same molecule?
**A.** The Activity was 1.7%.

**Q.** What about the Activity [4] of the same molecule?
**A.** Its Activity is 58.4%.

**Q.** What about the Activity [5] of the same molecule?
**A.** The Activity was 68.2%.

**Q.** And the Activity [6]?
**A.** Its Activity is 28.9%.

**Q.** What about the Activity [7] of the same molecule?
**A.** The Activity was 2.6%.

**Q.** What about the Activity (HeLa S3 [8]) of the same molecule?
**A.** Its Activity is “Active”.

**Q.** And the Activity [9]?
**A.** Its Activity is 51%.

**Q.** And the Activity [10]?
**A.** The Activity was 48.4%.

**Q.** What about the Activity [11] of the same molecule?
**A.** The Activity was 10.5%.

**Q.** What about the Activity [12] of the same molecule?
**A.** The Activity was 27.4%.

**Q.** What about the IC50 [13] of the same molecule?
**A.** The IC50 was 5.2 µM.

**Q.** What about the Activity [14] of the same molecule?
**A.** Its Activity is 2.5%.

**Q.** And the Activity [15]?
**A.** Its Activity is 31.4%.

**Q.** And the Activity [16]?
**A.** The Activity was 3.5%.

**Q.** And the Activity [17]?
**A.** The Activity was 23.1%.

**Q.** And the Activity [18]?
**A.** The Activity was 14.7%.

**Q.** What about the Activity [19] of the same molecule?
**A.** The Activity was 15.7%.

**Q.** What about the Activity [20] of the same molecule?
**A.** Its Activity is 12.7%.

**Q.** What about the Activity [21] of the same molecule?
**A.** The Activity was 50.5%.

**Q.** What about the Activity [22] of the same molecule?
**A.** Its Activity is 19.7%.

**Q.** And the Activity (HeLa S3 [23])?
**A.** The Activity was “inactive”.

**Q.** And the Activity [24]?
**A.** The Activity was 13.8%.

**Q.** And the Activity [25]?
**A.** Its Activity is 12.3%.

**Q.** And the Activity [26]?
**A.** Its Activity is 56.7%.

**Q.** And the Activity [27]?
**A.** The Activity was 3%.

**Q.** And the Activity (HeLa S3 [28])?
**A.** Its Activity is “inactive”.

**Q.** And the Activity (HeLa S3 [29])?
**A.** Its Activity is “inactive”.
